From ChEMBL document CHEMBL5058577, “EUbOPEN Chemogenomics Library 2 (Multiplex)” (2022)

Test system: HEK-293T
Assay: Multiplex assay against HEK293T
Format: toxicity, cell-based
Conditions: human
Outline: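 Cells were classed with CellPathfinder machine-learning gating, first as Hoechst high-intensity objects or normal cells, then (normal cells) as healthy, pyknosed or fragmented nuclei, and finally (pyknosed cells) as mitotic or apoptotic. Staining of live cells at seeding used Hoechst33342, BioTracker Green Microtubule Cytoskeleton Dye, MitoTracker Red and Annexin V Alexa Fluor 680, with imaging on a CQ1 microscope at 37°C and 5% CO2 after compound addition. Tubulin, mitochondrial-mass and membrane-permeability phenotypes are per cents of healthy-nucleus cells.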

[1] = 12 h, 1 µM, compound concentration 1 uM, replicate 1
[2] = 12 h, 1 µM, compound concentration 1 uM, replicate 2
[3] = 12 h, 10 µM, compound concentration 10 uM, replicate 1
[4] = 12 h, 10 µM, compound concentration 10 uM, replicate 2
[5] = 24 h, 1 µM, compound concentration 1 uM, replicate 1
[6] = 24 h, 1 µM, compound concentration 1 uM, replicate 2
[7] = 24 h, 10 µM, compound concentration 10 uM, replicate 1
[8] = 24 h, 10 µM, compound concentration 10 uM, replicate 2
[9] = 48 h, 1 µM, compound concentration 1 uM, replicate 1
[10] = 48 h, 1 µM, compound concentration 1 uM, replicate 2
[11] = 48 h, 10 µM, compound concentration 10 uM, replicate 1
[12] = 48 h, 10 µM, compound concentration 10 uM, replicate 2

## Cl.NCCc1ccc(O)c(O)c1 [DOPAMINE HYDROCHLORIDE]
[1]
  Population Apoptotic (%): 31%
  Population Fragmented Nuclei (%): 6%
  Population Healthy Nuclei (%): 77%
  Population Hoechst High Intensity Objects (%): 10%
  Population Membrane Permeable-Phenotype (%): 0%
  Population Mitochondria Different-Phenotype (%): 54%
  Population Mitotic Cells (%): 68%
  Population Normal (%): 89%
  Population Pyknosed Nuclei (%): 16%
  Population Tubulin-Different-Phenotype (%): 36%
  Total Cell Count: 324
[2]
  Population Apoptotic (%): 54%
  Population Fragmented Nuclei (%): 7%
  Population Healthy Nuclei (%): 78%
  Population Hoechst High Intensity Objects (%): 6%
  Population Mitochondria Different-Phenotype (%): 58%
  Population Mitotic Cells (%): 46%
  Population Normal (%): 93%
  Population Pyknosed Nuclei (%): 14%
  Population Tubulin-Different-Phenotype (%): 18%
  Total Cell Count: 372
[3]
  Population Apoptotic (%): 46%
  Population Fragmented Nuclei (%): 5%
  Population Healthy Nuclei (%): 77%
  Population Hoechst High Intensity Objects (%): 6%
  Population Membrane Permeable-Phenotype (%): 0%
  Population Mitochondria Different-Phenotype (%): 57%
  Population Mitotic Cells (%): 53%
  Population Normal (%): 93%
  Population Pyknosed Nuclei (%): 17%
  Population Tubulin-Different-Phenotype (%): 43%
  Total Cell Count: 344
[4]
  Population Apoptotic (%): 37%
  Population Healthy Nuclei (%): 83%
  Population Hoechst High Intensity Objects (%): 5%
  Population Mitochondria Different-Phenotype (%): 51%
  Population Mitotic Cells (%): 62%
  Population Normal (%): 94%
  Population Pyknosed Nuclei (%): 11%
  Population Tubulin-Different-Phenotype (%): 23%
  Total Cell Count: 413
[5]
  Population Apoptotic (%): 44%
  Population Fragmented Nuclei (%): 9%
  Population Healthy Nuclei (%): 76%
  Population Hoechst High Intensity Objects (%): 4%
  Population Membrane Permeable-Phenotype (%): 1%
  Population Mitochondria Different-Phenotype (%): 40%
  Population Mitotic Cells (%): 55%
  Population Normal (%): 95%
  Population Pyknosed Nuclei (%): 13%
  Population Tubulin-Different-Phenotype (%): 19%
  Total Cell Count: 451
[6]
  Population Apoptotic (%): 20%
  Population Fragmented Nuclei (%): 8%
  Population Healthy Nuclei (%): 85%
  Population Hoechst High Intensity Objects (%): 5%
  Population Membrane Permeable-Phenotype (%): 0%
  Population Mitochondria Different-Phenotype (%): 46%
  Population Mitotic Cells (%): 79%
  Population Normal (%): 94%
  Population Pyknosed Nuclei (%): 5%
  Population Tubulin-Different-Phenotype (%): 11%
  Total Cell Count: 478
[7]
  Population Apoptotic (%): 39%
  Population Fragmented Nuclei (%): 7%
  Population Healthy Nuclei (%): 79%
  Population Hoechst High Intensity Objects (%): 5%
  Population Membrane Permeable-Phenotype (%): 0%
  Population Mitochondria Different-Phenotype (%): 36%
  Population Mitotic Cells (%): 60%
  Population Normal (%): 94%
  Population Pyknosed Nuclei (%): 12%
  Population Tubulin-Different-Phenotype (%): 23%
  Total Cell Count: 393
[8]
  Population Apoptotic (%): 38%
  Population Fragmented Nuclei (%): 9%
  Population Healthy Nuclei (%): 83%
  Population Mitochondria Different-Phenotype (%): 40%
  Population Mitotic Cells (%): 61%
  Population Pyknosed Nuclei (%): 7%
  Population Tubulin-Different-Phenotype (%): 15%
  Total Cell Count: 533
[9]
  Population Apoptotic (%): 19%
  Population Fragmented Nuclei (%): 14%
  Population Healthy Nuclei (%): 78%
  Population Hoechst High Intensity Objects (%): 4%
  Population Membrane Permeable-Phenotype (%): 1%
  Population Mitochondria Different-Phenotype (%): 23%
  Population Mitotic Cells (%): 80%
  Population Normal (%): 95%
  Population Pyknosed Nuclei (%): 7%
  Population Tubulin-Different-Phenotype (%): 14%
  Total Cell Count: 785
[10]
  Population Apoptotic (%): 23%
  Population Fragmented Nuclei (%): 10%
  Population Healthy Nuclei (%): 81%
  Population Membrane Permeable-Phenotype (%): 0%
  Population Mitochondria Different-Phenotype (%): 20%
  Population Mitotic Cells (%): 76%
  Population Tubulin-Different-Phenotype (%): 7%
  Total Cell Count: 638
[11]
  Population Apoptotic (%): 30%
  Population Fragmented Nuclei (%): 14%
  Population Healthy Nuclei (%): 79%
  Population Hoechst High Intensity Objects (%): 3%
  Population Membrane Permeable-Phenotype (%): 0%
  Population Mitochondria Different-Phenotype (%): 24%
  Population Mitotic Cells (%): 70%
  Population Normal (%): 96%
  Population Pyknosed Nuclei (%): 6%
  Population Tubulin-Different-Phenotype (%): 13%
  Total Cell Count: 660
[12]
  Population Apoptotic (%): 17%
  Population Fragmented Nuclei (%): 12%
  Population Healthy Nuclei (%): 83%
  Population Hoechst High Intensity Objects (%): 1%
  Population Mitochondria Different-Phenotype (%): 17%
  Population Mitotic Cells (%): 82%
  Population Normal (%): 98%
  Population Pyknosed Nuclei (%): 4%
  Population Tubulin-Different-Phenotype (%): 7%
  Total Cell Count: 859
